Measured values published in publication PMC11867109 (Chemical Science, 2025).
No end group written: not given here.

Experiments:
[1] = system: human red blood cells; experiment: Hemolysis assay; type: cell-based; conditions: hRBC, at 64 μg mL^−1 peptide; mean ± SD
In short: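 Human red blood cells exposed to two-fold serial dilutions of test peptide, with 4096 µg mL⁻¹ as the assay's upper concentration limit. HC10 is interpolated continuously from the dilution series. Values are means of three independent experiments, each with at least two technical duplicates, with standard deviation.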

[2] = Helicity and helical rigidity by circular dichroism; type: physicochemical; conditions: ratio between molar ellipticity in 15% TFE and in 100% TFE

With GLFDIIKKIAESF-NH2 [Aurein 1.2] the hemolysis [1] was 37.2 ± 1.8% and the “Helical rigidity % ± SD” value [2] was 102 ± 2%.
